Measurements: article PMC7508919 (Molecular Therapy Oncolytics, 2020)
“Also recorded” adds a separate entry of the source.

Key:
HCC1937 cells [1] = assay: Transwell invasion assay, HCC1937; format: cell-based; settings: Matrigel-coated Transwell, 48 h, Figure S4
Method in brief: (§1)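 Cells (2 × 104) were seeded in serum-free medium with serially diluted test peptide or scrambled peptide into Matrigel-coated upper Transwell chambers. The lower chamber held 10% FBS medium as chemoattractant. Incubation ran 48 h at 37°C, 5% CO2. Non-invaded cells were removed. Invaded cells were methanol-fixed for 10 min, stained with hematoxylin for 30 min, and counted. Three independent experiments, mean ± SD.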

tumor tissue [2] = assay: TUNEL assay of tumor tissue; format: in vivo, nude BALB/c mice; settings: Figure 6C
Method in brief: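 Xenograft tumor tissue was fixed in 4% PFA overnight and paraffin-embedded. Apoptotic cells in sections were detected with a FragEL DNA fragmentation kit (TUNEL) and imaged at ×200. Tumors came from test peptide- or scrambled peptide-treated mice.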

GPR1 [3] = assay: Phage clones binding to GPR1 by ELISA; set-up: species or system human; settings: versus HEK293 pcDNA cells, Figure 2A
Method in brief: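 A Ph.D.-7 library (diversity 2.8 × 109) was precleared, then panned for five rounds over stable GPR1-overexpressing HEK293 cells (2 × 10^5/well, seeded 24 h). Eluted clones were serially diluted and incubated with GPR1-overexpressing or empty-vector HEK293 cells. Phage ssDNA was then sequenced.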

MDA-MB-231 cells [4] = assay: Colony formation assay, MDA-MB-231; format: cell-based; settings: 1 month of treatment, Figure 3B
Method in brief: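 MDA-MB-231-tomato cells were seeded at 1 × 10^3 cells/well in 6-well plates. They were exposed to indicated concentrations of test peptide or scrambled peptide. Fluorescent colonies were counted under a fluorescence microscope.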

MDA-MB-231 cells [5] = assay: MTT cell viability / proliferation, MDA-MB-231; format: cell-based; settings: 1 nM–100 μM, 24, 48 or 72 h, 0.04% FBS, Figure 3A
Method in brief: (§2)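 Log-phase cells (DMEM, 10% FBS) are seeded at 5 × 10^3 cells/well for 24 h, then starved 12 h in 0.04% FBS medium. Serially diluted test peptide or scrambled peptide is added in the same medium. Viability is read by MTT at 24, 48 and 72 h. Mean ± SD of three independent experiments; one-way ANOVA versus 0 μM at each time.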

GPR1 [6] = assay: Calcium mobilization assay, GPR1-expressing cells; format: cell-based, human; settings: Fluo-4 NW, Figure 2D
Method in brief: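 HEK293 cells stably transfected with human GPR1 (pcDNA3.0 vector, G418 resistance), with empty-vector HEK293 as control, grown in DMEM with 10% FBS. […] Fluo-4 NW dye is used following the kit instructions. Reported as mean ± SD of three independent experiments.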

tumor tissue [7] = assay: Histology/IHC of tumor tissue; format: in vivo, nude BALB/c mice
Method in brief: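 Xenograft tumors were fixed in 4% PFA overnight, paraffin-embedded and sectioned. Sections were H&E-stained (×200, ×400) or immunostained for Ki-67, PCNA and vimentin using an IHC kit (×200). Groups were test peptide- or scrambled peptide-treated mice.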

MDA-MB-231 cells [8] = assay: Apoptosis by Annexin V/PI flow cytometry; format: cell-based; settings: 24, 48 or 72 h, Annexin V-FITC/PI, Figure 3D
Method in brief: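 MDA-MB-231 cells were grown in DMEM with 10% FBS at 37°C and 5% CO2. They were treated with serial dilutions of test peptide or scrambled peptide, then stained with FITC-Annexin V and PI for flow cytometry. Annexin V+/PI− (early) plus Annexin V+/PI+ (late) cells were scored as apoptotic. Three independent experiments, mean ± SD, one-way ANOVA.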

TNBC cells = assay: Western blot of cell-cycle, apoptosis and invasion proteins; format: cell-based; settings: immunoblot, Figure 4D
[9] = Body weight of nude mice, HCC1937 model; format: in vivo, nude BALB/c mice; settings: i.p. daily, 25 days, Figure S5E
Method in brief: (§3)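 Female nude BALB/c mice, 4–6 weeks old, were randomised into five groups. Each received MDA-MB-231-tomato or HCC1937-tomato cells (7 × 106 in 100 μL PBS) s.c. into the left axilla. Serially diluted test peptide or scrambled peptide was given i.p. daily for 25 days. Body weight and tumor size were recorded every 3 days, with volume = length × width² × 0.5. IVIS imaging was done twice weekly. Tumors were weighed at sacrifice.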

HCC1937 cells [10] = assay: Transwell migration assay, HCC1937; format: cell-based; settings: 12 h, Figure S4
HCC1937 cells [11] = assay: MTT cell viability / proliferation, HCC1937; format: cell-based; settings: 1 nM–100 μM, 24, 48 or 72 h, 0.04% FBS, Figure 3A
Method in brief: as §2

MDA-MB-231 cells [12] = assay: Transwell migration assay, MDA-MB-231; format: cell-based; settings: 0.1 μM to 10 μM, 12 h, Figure 4
Method in brief: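 Uncoated Transwell chambers were used. MDA-MB-231 cells were placed in the upper chamber in FBS-free medium with test peptide or scrambled peptide. The lower chamber held 10% FBS medium. Incubation ran 12 h at 37°C, 5% CO2. Unmigrated cells were wiped off. Migrated cells were methanol-fixed for 10 min, hematoxylin-stained for 30 min at RT, and counted by inverted microscopy. Three independent experiments, mean ± SD.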

MDA-MB-231 cells [13] = assay: Transwell invasion assay, MDA-MB-231; format: cell-based; settings: Matrigel-coated Transwell, 48 h, Figure 4
Method in brief: as §1

GPR1 [14] = molecular target: T1, GPR1 (Homo sapiens, UniProt P46091); assay: Immunofluorescence colocalization of FITC-LRH7-G5 with GPR1; format: cell-based; settings: breast cancer cells; 1 μM FITC-labeled peptide, 2 h at RT, confocal microscopy
T1 sequence (P46091 1-355): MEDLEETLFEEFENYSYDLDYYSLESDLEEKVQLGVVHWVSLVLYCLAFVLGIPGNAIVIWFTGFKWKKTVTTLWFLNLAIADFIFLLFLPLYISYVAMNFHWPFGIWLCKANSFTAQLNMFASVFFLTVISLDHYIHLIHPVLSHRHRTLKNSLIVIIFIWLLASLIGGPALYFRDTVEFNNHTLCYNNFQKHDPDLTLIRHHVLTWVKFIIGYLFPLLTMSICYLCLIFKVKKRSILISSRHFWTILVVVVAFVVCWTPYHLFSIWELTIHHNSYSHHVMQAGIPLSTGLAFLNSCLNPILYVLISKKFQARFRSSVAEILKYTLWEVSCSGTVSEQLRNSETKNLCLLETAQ

HEK293 pcDNA cells = assay: Calcium mobilization assay, HEK293 pcDNA cells; format: cell-based; settings: Fluo-4 NW, Figure 2D
Method in brief: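 Stably transfected HEK293 cells carrying empty pcDNA3.0 vector (G418 resistance) served as the control line. Intracellular calcium was read with Fluo-4 NW dye following the kit protocol. Human recombinant chemerin was the agonist and test peptide the antagonist. Three independent experiments, mean ± SD.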

MDA-MB-231 cells [15] = assay: Cell-cycle distribution by flow cytometry; format: cell-based; settings: 24, 48 or 72 h, PI staining, Figure 3C
Method in brief: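 MDA-MB-231 cells (DMEM, 10% FBS, 37°C, 5% CO2) are treated with serially diluted test peptide for 24, 48 or 72 h. Cells are stained with propidium iodide for 30 min at room temperature in the dark. Flow cytometry gives the percentages in G0/G1, S and G2/M. Mean ± SD of three independent experiments; one-way ANOVA versus control phases.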

MDA-MB-231 xenograft = MDA-MB-231 xenograft in nude mice; format: in vivo, nude BALB/c mice; settings: MDA-MB-231 nude mice; i.p. daily, 25 days; n = 5–6 per group
Method in brief: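 Female nude BALB/c mice, 4–6 weeks old, receive 7 × 10^6 MDA-MB-231-tomato cells in 100 μL PBS subcutaneously into the left axilla. Serially diluted test peptide or scrambled peptide is injected i.p. daily. Body weight and tumor size are recorded every 3 days, with volume = length × width² × 0.5, and IVIS bioluminescence is imaged twice weekly. Tumors are weighed at sacrifice; mean ± SD.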

HCC1937 xenograft = HCC1937 xenograft in nude mice; format: in vivo, nude BALB/c mice; settings: i.p. daily, 25 days, n=5
Method in brief: as §3

PI3K/AKT pathway = assay: Western blot of PI3K/AKT pathway; format: cell-based
[16] = Body weight of nude mice, MDA-MB-231 model; format: in vivo, nude BALB/c mice; settings: MDA-MB-231 nude mice; i.p. daily, 25 days; Figure 5F
Method in brief: as §3

T47D cells = assay: MTT cell viability / proliferation, T47D; format: cell-based; settings: 1 nM–100 μM, 24, 48 or 72 h, 0.04% FBS, Figure 3A
Method in brief: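 T47D cells were maintained in RPMI with 10% FBS. Log-phase cells were seeded at 5 × 10^3 cells/well for 24 h, then starved in 0.04% FBS medium for 12 h. Serial dilutions of test peptide or scrambled peptide in 0.04% FBS medium were added for 24, 48 and 72 h before MTT read-out. Three independent experiments, mean ± SD. One-way ANOVA versus 0 μM at each time point.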

GPR1 [17] = molecular target: T1, GPR1; settings: cited from earlier work
[18] = test system: receptors CMKLR1 and GPR1; settings: comparison of the two receptors; cited from earlier work
GPR1 [19] = assay: cAMP assay; format: cell-based, human; settings: 10 nM huChemerin, 10 μM forskolin, 30 min at 37°C; mean ± SD, three independent experiments
Method in brief: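 Stable GPR1-transfected and empty-vector HEK293 cells are seeded at 5 × 10^3 cells/well for 24 h. Cells are then exposed to serial dilutions of test peptide alone, forskolin plus chemerin, or forskolin, chemerin and peptide combined. cAMP is measured with a commercial kit.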

[20] = Gi class of heterotrimeric G proteins

MPRLPPA [LRH7-G5]
effect on invasion (HCC1937 cells [1]): significantly suppressed
cellular apoptosis in tumor (TUNEL) (tumor tissue [2]): increase in cellular apoptosis; also recorded: induces apoptosis in tumors
binding affinity of phage clones to GPR1 (GPR1 [3]): highest affinity
effect on colony formation (MDA-MB-231 cells [4]): validated by colony formation assays
effect on cell growth (MTT) (MDA-MB-231 cells [5]): significantly suppressed cell growth in a dose-dependent manner
effect on chemerin-induced calcium mobilization (GPR1 [6]): significantly decreased chemerin-induced calcium mobilization
tumor necrosis (H&E) (tumor tissue [7]; H&E staining, Figure 6A): exhibited cellular necrosis
tumor cell growth (Ki-67, PCNA, vimentin staining) (tumor tissue [7]; IHC staining of Ki-67, PCNA, and vimentin, Figure 6B): decreased cell growth
induction of apoptosis (MDA-MB-231 cells [8]): induced their apoptosis
Bcl-2 level (TNBC cells; apoptosis regulator): decreased
Stat3 level (TNBC cells; apoptosis regulator): decreased
cyclin D level (TNBC cells; cell-cycle-related protein): decreased
MMP-2 level (TNBC cells; invasion-related): decreased
MMP-9 level (TNBC cells; invasion-related): decreased
N-cadherin level (TNBC cells; invasion-related): decreased
Snail level (TNBC cells; invasion-related): decreased
vimentin level (TNBC cells; invasion-related): decreased
body weight [9]: did not affect body weight
effect on migration (HCC1937 cells [10]): significantly suppressed
effect on cell growth (MTT) (HCC1937 cells [11]): significantly suppressed cell growth in a dose-dependent manner
effect on migration (MDA-MB-231 cells [12]): significantly suppressed; also recorded: decreased migration
effect on invasion (MDA-MB-231 cells [13]): significantly suppressed
colocalization with GPR1 (GPR1 [14]): marked colocalization with GPR1
effect on calcium mobilization in HEK293 pcDNA cells (HEK293 pcDNA cells): did not affect
cell-cycle arrest (MDA-MB-231 cells [15]): arrested MDA-MB-231 cells at the G0/G1 phase boundary
tumor burden (MDA-MB-231 xenograft): reduced the tumor burden in a dose-dependent manner
tumor volume (HCC1937 xenograft; compared with control group): markedly decreased
tumor weight (HCC1937 xenograft; compared with control group): markedly decreased
tumor growth (HCC1937 xenograft; dose-dependent, bioluminescence): substantially suppressed tumor growth
tumor burden (HCC1937 xenograft): reduced the tumor burden in a dose-dependent manner
effect of peptide in coculture with AKT phosphorylation activator SC-79 (PI3K/AKT pathway; cocultured with SC-79): enhanced by the AKT agonist
effect of peptide in coculture with PI3K inhibitor wortmannin (PI3K/AKT pathway; cocultured with wortmannin): weakened by the PI3K inhibitor
phosphorylation of AKT (PI3K/AKT pathway; immunoblot): significantly decreased
phosphorylation of ERK (PI3K/AKT pathway; immunoblot): significantly decreased
mean body weight [16]: did not change significantly
effect on cell growth (MTT) (T47D cells): little effect

chemerin: human recombinant chemerin, R&D Systems; chemokine-like adipokine, GPR1 ligand
cAMP accumulation on GPR1 activation (GPR1 [17]; [20]): inhibition of cyclic adenosine monophosphate (cAMP) accumulation
p42-p44 MAP kinases phosphorylation on GPR1 activation (GPR1 [17]; [20]): phosphorylation of the p42-p44 MAP kinases
intracellular calcium release on GPR1 activation (GPR1 [17]): intracellular calcium release
binding affinities for CMKLR1 and GPR1 [18]: similar
effect on forskolin-induced cAMP release (GPR1 [19]): suppressed forskolin-induced cAMP release
